Assay results as given in PMC7894400 (CPT: Pharmacometrics & Systems Pharmacology, 2021).
Several values for one entry are separate records, joined by “and”; a condition that tells them apart may be missing. Identical values can stand only once. Entries after “also recorded” stand apart in the source; their conditions may differ.

Tests used:
[1] = cited from earlier work
CYP3A and UGT1A4 = conditions: cited from earlier work
[2] = cited from earlier work; remark: listed apart in the source
[3] = Population pharmacokinetic; assay type: in vivo, human
In short: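 Pooled plasma data from a phase I/II study in ALK+ or ROS1+ NSCLC (10–200 mg oral q.d. or 35–100 mg b.i.d.) plus six healthy-participant studies (100 mg oral doses; one study 50 mg i.v.). Nonlinear mixed effects, FOCEI; central/peripheral volumes, first-order ka, F; clearance time-varying from single-dose CLI to steady-state CLMX via induction rate constant; exponential between-subject effects; covariates include rabeprazole co-administration on ka and F.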

[4] = healthy volunteers, study B7461008
[5] = bootstrap mean, 1,000 resampled datasets
[6] = high BWT 91.3 kg (90th percentile), final PopPK model prediction
[7] = highest possible exposure at 100 mg q.d.: BWT 50 kg, BALB 3.2 mg/dL, no PPI use
[8] = low BWT 50 kg (10th percentile), final PopPK model prediction
[9] = lowest possible exposure at 100 mg q.d.: BWT 91.3 kg, BALB 4.6 mg/dL, PPI use

lower CL (initial and time-varying induced) compared with 100 mg q.d. ([3]; 10 mg q.d. lorlatinib): 12.4%
higher CL (initial and time-varying induced) compared with 100 mg q.d. ([3]; 200 mg q.d. lorlatinib): 13.8%
decrease in ka relative to a typical patient without PPI use ([3]; PPI use): 67.5%
θ CLMX [3, 5]: 14.584 L/h
θ D1 [3, 5]: 1.149 h
θ F [3, 5]: 0.764
θ IND [3, 5]: 0.027
θ PPI on ka [3, 5]: −0.664
θ Q [3, 5]: 22.491 L/h
θ V2 [3, 5]: 120.618 L
θ V3 [3, 5]: 156.640 L
θ ka [3, 5]: 3.128 h⁻¹
ωFωCL [3, 5]: -0.005
ωV2ωV3 [3, 5]: −0.017
ω^2 F [3, 5]: 0.023
ω^2 V2 [3, 5]: 0.085
ω^2 V3 [3, 5]: 0.099
ω^2 ka [3, 5]: 2.345
increase in CL with every unit of BALB over 4 mg/dL ([3]; final PopPK model): 6.68%
θ BALB on CL (covariate effect of baseline albumin) ([3]; final PopPK model estimate): 0.067
θ D1, zero-order duration of absorption ([3]; final PopPK model estimate): 1.15 h and 1.148 h
θ PPI on ka (covariate effect of proton pump inhibitor use) ([3]; final PopPK model estimate): –0.675
θ TDOSE on CL (covariate effect of total daily dose) ([3]; final PopPK model estimate): 0.001
θ WNCL on CL (covariate effect of standardized creatinine clearance) ([3]; final PopPK model estimate): 0.235
ωFωCL (IIV covariance) ([3]; final PopPK model estimate): -0.006
ωV2ωV3 (IIV covariance) ([3]; final PopPK model estimate): −0.017
ω^2 F (IIV) ([3]; final PopPK model estimate): 0.022
ω^2 V2 (IIV) ([3]; final PopPK model estimate): 0.086
ω^2 V3 (IIV) ([3]; final PopPK model estimate): 0.101
ω^2 ka (IIV) ([3]; final PopPK model estimate): 2.329
θ ka, first-order absorption rate constant ([3]; final PopPK model estimate, no PPI use): 3.1 h⁻¹ and 3.11 h⁻¹ and 3.113 h⁻¹
θ IND, rate constant of induction ([3]; final PopPK model estimate, unit not given): 0.0199 and 0.020
increase in CL compared with the typical patient (BALB 4 mg/dL) ([3]; high BALB 4.6 mg/dL (90th percentile)): 4%
increase in CL relative to the typical patient [3, 6]: 22%
increase in V2 relative to the typical patient [3, 6]: 30.4%
change in ka compared with a typical patient [3, 7]: unchanged
decrease in CL compared with a typical patient [3, 7]: 26.5%
decrease in V2 compared with a typical patient [3, 7]: 28.6%
bioavailability ([3]; human, plasma, oral): 75.9%
reduction in CL relative to a typical patient [3, 8]: 22.3%
reduction in V2 relative to a typical patient [3, 8]: 28.6%
decrease in ka compared with a typical patient [3, 9]: 67.5%
increase in CL compared with a typical patient [3, 9]: 26.9%
increase in V2 compared with a typical patient [3, 9]: 30.4%
SMILES: C[C@H]1Oc2cc(cnc2N)-c2c(nn(C)c2C#N)CN(C)C(=O)c2ccc(F)cc21 [lorlatinib]
dose-limiting toxicities ([1]; 150 mg q.d., dose escalation portion of Study B7461001): dose‐limiting toxicities were seen
steady-state lorlatinib CL versus dose ([1]; Study B7461001, noncompartmental analysis): increased with increasing dose
levels of CYP3A4 activity (urine 6-beta-hydroxy-cortisol/cortisol and plasma 4-beta-hydroxy-cholesterol/cholesterol ratios) ([1]; phase I portion of B7461001, multiple dosing): initially increased with time following multiple dosing
accumulation after multiple dosing ([1]; phase I portion of B7461001): less than expected
metabolizing enzymes (CYP3A and UGT1A4): metabolized primarily by cytochrome P450 (CYP)3A and UGT1A4, and to a lesser extent by CYP2C8, CYP2C19, CYP3A5, and UGT1A3
effect of a high-fat meal on lorlatinib exposure [2]: not to have a meaningful effect
effect of PPI rabeprazole co-administration on lorlatinib AUCinf [2, 4]: no effect; also recorded: without changing
reduction of lorlatinib Cmax by co-administration of the PPI rabeprazole [2, 4]: ~ 30% and 30%
